MT1-MMP act inh: blocks activation of human MT1-MMP; P50281; HT1080 RFP-PRO-GFP cells, GFP/RFP ratio fluorescence, overnight; percent of plate control window, DMSO zero; GFP/RFP ratio change, % at 20 µM; 360,000 compounds, 0.061% hits; AID 651647;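 active = GFP/RFP ratio change of at least 30% with cell ATP level not reduced by more than half and red fluorescence within 50% of control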
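Test system: HT1080 cells expressing an RFP-PRO-GFP fluorescent reporter construct / Compound dosing: single-point 20 µM compound, 1% DMSO / Schedule: cells overnight before dosing, compound overnight, 37 °C, 5% CO2 / Evaluation: GFP/RFP fluorescence ratio / Control set: DMSO and RFP-L50D-GFP cell wells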
MsrA inhibitor: inhibitors of bovine MsrA | 360,000 compounds, 0.75% hits | purified bovine MsrA, absorbance read-out | AID 651718 | inhibition, % at 15.5 µM; in the data active = inhibition above about 4.5%;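 note: 0% = vehicle wells with enzyme and 100% = reference inhibitor wells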
MsrA act: activates bovine MsrA enzyme. purified bovine MsrA, absorbance read-out. activation, % at 10.6 µM. 360,000 compounds, 0.3% hits; in the data active = activation above about 7.5%;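 note: 0% = vehicle and 100% = reference activator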
DAGLB inhibitor: diacylglycerol lipase beta (human) inhibition. inhibition, % at 5.17 µM. 340,000 compounds, 0.059% hits. HEK293T DAGLB membrane lysate, EnzChek fluorogenic substrate; in the data active = inhibition above about 34%;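 note: 0% = enzyme with vehicle and 100% = wells lacking enzyme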
Target sequence (Q8NCG7 whole entry, looked up): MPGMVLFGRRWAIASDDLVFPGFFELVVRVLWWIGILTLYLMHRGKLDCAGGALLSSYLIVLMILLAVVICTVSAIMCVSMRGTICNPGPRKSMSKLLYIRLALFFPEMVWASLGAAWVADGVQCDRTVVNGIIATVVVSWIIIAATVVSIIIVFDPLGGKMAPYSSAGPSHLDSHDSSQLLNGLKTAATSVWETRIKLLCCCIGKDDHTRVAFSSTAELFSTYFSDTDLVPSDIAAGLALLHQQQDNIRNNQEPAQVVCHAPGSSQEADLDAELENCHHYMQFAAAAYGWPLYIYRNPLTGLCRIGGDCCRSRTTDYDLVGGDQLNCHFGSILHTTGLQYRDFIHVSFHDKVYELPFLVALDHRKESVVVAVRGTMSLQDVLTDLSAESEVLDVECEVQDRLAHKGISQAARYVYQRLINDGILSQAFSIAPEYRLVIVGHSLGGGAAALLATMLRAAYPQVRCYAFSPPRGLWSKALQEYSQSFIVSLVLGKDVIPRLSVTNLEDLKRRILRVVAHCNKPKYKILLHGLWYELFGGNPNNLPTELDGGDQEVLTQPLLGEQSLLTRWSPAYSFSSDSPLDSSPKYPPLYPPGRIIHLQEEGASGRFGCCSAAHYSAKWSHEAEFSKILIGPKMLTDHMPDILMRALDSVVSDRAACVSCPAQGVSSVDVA
SKN-1 inh: blocks SKN-1 activity in C. elegans. 360,000 compounds, 0.49% hits. AID 624304. C. elegans VP596 Pgst-4::GFP/RFP ratio, acrylamide-induced, 24 h. inhibition, % at 21.8 µM;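 active = interference check ratio from 0.5 to 1.5 plus GFP to RFP signal ratio inhibition reaching or exceeding a fixed threshold, cut at about 30% in these data, passing the limit was not always enough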
MIN6 prolif: inducers of beta-cell replication in MIN6 cells | MIN6 cells proliferation, ATPlite luminescence, 48 h; cells starved in 0.2% serum; 100% = growth in 10% serum | proliferation, % at 10 µM | 330,000 compounds, 0.29% hits | AID 2380;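 active = compounds whose signal lies at least 3.5 SD above the mean of all wells on their plate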;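 note: 0% = DMSO-treated cells in low-serum medium and 100% = 10% serum control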
MsrA act confirm: bovine methionine sulfoxide reductase A activation confirmed; activation, % at 10.6 µM; 1,000 compounds, 12% hits; shares compounds with MsrA act; purified bovine MsrA, absorbance read-out; in the data active = activation above about 4%;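 note: enzyme coupled to thioredoxin and thioredoxin reductase with NADPH; 0% = vehicle wells and 100% = reference activator wells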
The depositor's hits bear a star; nt = not tested or not shown. Rows were chosen to be rich in hits. Some 1.8% of all compounds tested hit in one or more screens of this group.

SMILES	MT1-MMP act inh	MsrA inhibitor	MsrA act	DAGLB inhibitor	SKN-1 inh	MIN6 prolif	MsrA act confirm
COc1ccc(CNS(=O)(=O)c2ccccc2Br)c(OC)c1	nt	0	nt	nt	nt	nt	nt
COC(=O)Nc1nnc(COc2ccccc2)s1	1	0	8.9*	nt	-3	-1	-2
CCCCNC(=O)CN(Cc1ccco1)S(=O)(=O)c1ccc(C(C)=O)cc1	-2	0	11*	-1	7	0	-2
CC1(C)NC(=O)N(c2ccccc2Cl)C1(C)NO (stereo not drawn)	3	0	11*	3	-2	-1	-3
Cc1ccc(Nc2cc(Cl)nc(N)n2)c([N+](=O)[O-])c1	2	3	-6	4	13	nt	nt
COC(=O)Cc1c([C@H](C)[C@@H](OC)c2ccccc2Br)nnn1Cc1ccccc1	nt	0	nt	nt	nt	nt	nt
NNC(=O)c1oc2nc(-c3ccco3)cc(-c3ccco3)c2c1N	-95	2	8.2*	nt	0	-3	-2
COc1cc(-c2noc(C)c2C#CC2(N)CCCCC2)cc(OC)c1OC	8	0	-6	-5	-2	-3	nt
Cc1ccc(/C=N/NC(=O)c2c(C)nc3ccc(Cl)cn23)cc1	nt	1	nt	nt	nt	nt	nt
O=c1c2cc([N+](=O)[O-])ccc2sn1-c1ccccc1	5	3	9.8*	21	-2	nt	7.5*
O=c1[nH]cccc1-c1nc2ccccc2n1Cc1ccc(F)cc1	1	1	15*	-2	2	-2	-3
Cc1cc2nc(-c3ccc[nH]c3=O)n(Cc3ccc(F)cc3)c2cc1C	0	2	-6	0	0	-4	nt
COC(=O)c1cc(S(=O)(=O)NCC2CCN(C(=O)C(=O)c3cc4ccccc4o3)CC2)cs1	nt	2	nt	nt	nt	nt	nt
O=C(O)c1ccc2nc(-c3ccccc3)sc2c1	-2	0	-7	-1	-7	0	nt
CC(=O)Nc1ccc2sn(-c3ccccc3)c(=O)c2c1	-1	1	9.8*	-1	5	nt	5.7*
CCOc1ccccc1CNC(=O)c1cc2oc3ccccc3c2n1CC	-14	0	8.1*	-10	-6	-6	-4
Cc1ccccc1Nc1nc(N)nc(COC(=O)[C@@H](NC(=O)c2ccccc2Cl)C(C)C)n1	8	-2	8.1*	2	22	9	0
CCCC/C(O)=C1\C(=O)CC(C)(C)CC1=Nc1ccccc1OC	0	-1	8.7*	-5	0	1	0
O=C(NCC1COc2ccccc2O1)C1CCC(CNc2c(N3CCCCC3)c(=O)c2=O)CC1 (stereo not drawn)	3	0	8.9*	1	-6	-3	0
NC(=S)N/N=C/c1cccc(/C=N/NC(N)=S)c1	5	2	-1	3	1	-1	nt
CCn1cc(CNC(=O)c2cccc([N+](=O)[O-])c2)cn1	0	0	0	-3	-3	-3	nt
Cc1cccc(NC(=O)CN2C(=O)NC(C)(c3ccc4c(c3)OCO4)C2=O)c1 (stereo not drawn)	-1	0	-3	-2	23	-3	nt
CCc1noc(C)c1C(=O)N1CCN(S(=O)(=O)c2cccs2)CC1	-3	-1	10.0*	0	17	0	-1
Oc1c(Br)cc(Br)cc1CNc1ccc(F)cc1	1	0	8.9*	-1	10	-2	-1
COC(=O)c1ccc(C2=NOC(C)(c3nnc(Cc4ccccc4)o3)C2)cc1 (stereo not drawn)	1	0	8.9*	-3	-8	1	-1
SMILES	MT1-MMP act inh	MsrA inhibitor	MsrA act	DAGLB inhibitor	SKN-1 inh	MIN6 prolif	MsrA act confirm
Cc1c(C)n(CCc2ccccc2)c2ncnc(NCCO)c12	0	0	10.0*	2	15	0	-1
N#Cc1ccc2sn(-c3ccccc3)c(=O)c2c1	-2	1	12*	5	0	nt	8.9*
C=CCN1[C@@H](C)[C@H](c2ccccc2)Oc2cccc(NCC(C)C)c2S1(=O)=O	nt	0	nt	nt	nt	nt	nt
Cc1nnc(SCC(=O)Nc2ccccc2)c2ccccc12	2	0	-2	-4	10	0	nt
Cc1ccc(S(=O)(=O)NC2=NCCCCC2)cc1	-2	0	13*	1	5	0	-2
CCOc1cc(/C=C(\C#N)C(=O)NCC2CCCO2)ccc1OCC(N)=O (stereo not drawn)	-3	3	-1	-1	-2	-3	nt
Cc1nnc(N/N=C/c2cccc(C(F)(F)F)c2)n1N	6	-1	13*	-1	8	-2	1
Cc1ccc(C2(C)NC(=O)N(CC(=O)Nc3ccc4c(c3)OCO4)C2=O)cc1 (stereo not drawn)	4	0	11*	0	-2	-3	-3
CCOC(=O)Cc1csc(NC(=O)c2ccc(Br)o2)n1	2	1	-4	-3	12	-1	nt
CCOC(=O)c1cc2nc(OCC)nc(OCC)c2[nH]1	2	1	8.7*	1	10	nt	-1
COc1ccc2ccccc2c1/C=N/NC(=O)c1cccc(C)c1	0	2	9.4*	-1	-5	-1	-1
Cc1ccc(S(=O)(=O)N2CCC3(CC2)OCCN3S(=O)(=O)c2cccs2)cc1	-3	-1	-2	0	9	0	nt
COc1ccccc1CNC(=O)CSc1ccc(-c2cccc([N+](=O)[O-])c2)nn1	-2	0	-1	-1	-4	1	nt
Cc1nnc(N/N=C/c2ccco2)n1N	3	1	16*	1	2	0	-2
CN(CC(=O)NCCc1ccc(S(N)(=O)=O)cc1)S(=O)(=O)c1ccc(Br)s1	1	0	1	-1	-1	0	nt
COC(=O)[C@]12C[C@H](CC(=O)NCc3ccc(C)o3)C(=O)N(Cc3ccccc3)C1=C[C@H](C1CCCC1)O[C@@H]2C	nt	1	nt	nt	nt	nt	nt
CCn1c2ccccc2c2cc(NC(C)=O)ccc21	3	0	-5	2	-7	-2	nt
Cc1nnc(N/N=C/c2ccccc2C(F)(F)F)n1N	2	-1	5	-1	-1	-2	nt
O=C(Nc1cccc(S(=O)(=O)N2CCCCCC2)c1)C1CCN(C(=O)c2ccc(Cl)cc2)CC1	-10	0	-3	-1	14	-5	nt
C/C(CC(=O)NC12CC3CC(CC(C3)C1)C2)=N\NC(=O)c1cnccn1	2	1	14*	-1	3	0	-1
COc1ccc(C(=O)NC(=S)Nc2ccc(S(=O)(=O)Nc3cc(C)on3)cc2)cc1OC	2	-1	8.2*	2	4	-3	-1
Cc1nn(-c2ccccc2)nc1C(=O)Nc1ccccc1C(=O)NCC1CC1	nt	2	nt	nt	nt	nt	nt
